Experimental data as given in ChEMBL document CHEMBL2429740, “The synthesis and SAR study of phenylalanine-derived (Z)-5-arylmethylidene rhodanines as anti-methicillin-resistant Staphylococcus aureus (MRSA) compounds” (2013).
Values after ≈ are worked out from the molar mass of the structure shown.

How the values were obtained:
Assay type in all cases: functional
Staphylococcus aureus [1] = assay: Antibacterial activity against methicillin-resistant Staphylococcus aureus ATCC 700787 by microdilution technique
Staphylococcus aureus [2] = assay: Antibacterial activity against methicillin-resistant Staphylococcus aureus ST239 HS770 by microdilution technique
Staphylococcus aureus [3] = assay: Antibacterial activity against methicillin-resistant Staphylococcus aureus ATCC BAA-39 by microdilution technique
Staphylococcus aureus [4] = assay: Antibacterial activity against methicillin-resistant Staphylococcus aureus ATCC 34404 by microdilution technique
Staphylococcus aureus [5] = assay: Antibacterial activity against methicillin-resistant Staphylococcus aureus CA ATCC BAA-1680 by microdilution technique
Staphylococcus aureus [6] = assay: Antibacterial activity against methicillin-resistant Staphylococcus aureus ATCC 700698 by microdilution technique
Staphylococcus aureus [7] = assay: Ratio of MIC for methicillin-resistant Staphylococcus aureus CA ATCC BAA-1680 in absence of 10% FBS to MIC for methicillin-resistant Staphylococcus aureus CA ATCC BAA-1680 in presence of 10% FBS
In short: (§1)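 MIC determined by the same turbidity-based microdilution method, once in standard medium and once in medium with 10% fetal serum added, to probe serum protein binding. The ratio is the MIC without serum over the MIC with serum, for each strain.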

Staphylococcus aureus [8] = assay: Ratio of MIC for methicillin-resistant Staphylococcus aureus ATCC BAA-39 in absence of 10% FBS to MIC for methicillin-resistant Staphylococcus aureus ATCC BAA-39 in presence of 10% FBS; in short: as §1
Staphylococcus aureus [9] = assay: Ratio of MIC for methicillin-resistant Staphylococcus aureus ATCC 34404 in absence of 10% FBS to MIC for methicillin-resistant Staphylococcus aureus ATCC 34404 in presence of 10% FBS; in short: as §1
Staphylococcus aureus [10] = assay: Ratio of MIC for methicillin-resistant Staphylococcus aureus ST239 HS770 in absence of 10% FBS to MIC for methicillin-resistant Staphylococcus aureus ST239 HS770 in presence of 10% FBS; in short: as §1
Staphylococcus aureus [11] = assay: Ratio of MIC for methicillin-resistant Staphylococcus aureus ATCC 700787 in absence of 10% FBS to MIC for methicillin-resistant Staphylococcus aureus ATCC 700787 in presence of 10% FBS; in short: as §1
Staphylococcus aureus [12] = assay: Ratio of MIC for methicillin-resistant Staphylococcus aureus ATCC 700698 in absence of 10% FBS to MIC for methicillin-resistant Staphylococcus aureus ATCC 700698 in presence of 10% FBS; in short: as §1

Compound	MIC (Staphylococcus aureus [1]) [µg/mL]	MIC (Staphylococcus aureus [2]) [µg/mL]	MIC (Staphylococcus aureus [3]) [µg/mL]	MIC (Staphylococcus aureus [4]) [µg/mL]	MIC (Staphylococcus aureus [5]) [µg/mL]	MIC (Staphylococcus aureus [6]) [µg/mL]	Ratio (Staphylococcus aureus [7])	Ratio (Staphylococcus aureus [8])	Ratio (Staphylococcus aureus [9])	Ratio (Staphylococcus aureus [10])	Ratio (Staphylococcus aureus [11])	Ratio (Staphylococcus aureus [12])
O=C(O)[C@H](Cc1ccccc1)N1C(=O)/C(=C/c2cccc(-c3cncnc3)c2)SC1=S	125 (≈ 279 µM)	125 (≈ 279 µM)	125 (≈ 279 µM)	125 (≈ 279 µM)	125 (≈ 279 µM)	125 (≈ 279 µM)	–	–	–	–	–	–
O=C(O)[C@H](Cc1ccccc1)N1C(=O)/C(=C/c2cccc(Cc3ccccc3)c2)SC1=S	3.9 (≈ 8.49 µM)	–	1.95 (≈ 4.24 µM)	1.95 (≈ 4.24 µM)	1.95 (≈ 4.24 µM)	3.9 (≈ 8.49 µM)	–	–	–	–	–	–
O=C(O)[C@H](Cc1ccccc1)N1C(=O)/C(=C/c2cccc(Oc3cccc(Cl)c3)c2)SC1=S	15.6 (≈ 31.5 µM)	–	15.6 (≈ 31.5 µM)	15.6 (≈ 31.5 µM)	15.6 (≈ 31.5 µM)	15.6 (≈ 31.5 µM)	–	–	–	–	–	–
O=C(O)[C@H](Cc1ccccc1)N1C(=O)/C(=C/c2cccc(-c3ccc(Cl)c(Cl)c3)c2)SC1=S	3.9 (≈ 7.58 µM)	1.95 (≈ 3.79 µM)	3.9 (≈ 7.58 µM)	3.9 (≈ 7.58 µM)	7.8 (≈ 15.2 µM)	7.8 (≈ 15.2 µM)	–	–	–	–	–	–
O=C(O)[C@H](Cc1ccccc1)N1C(=O)/C(=C/c2cccc(OCC3CC3)c2)SC1=S	15.6 (≈ 35.5 µM)	15.6 (≈ 35.5 µM)	15.6 (≈ 35.5 µM)	15.6 (≈ 35.5 µM)	15.6 (≈ 35.5 µM)	15.6 (≈ 35.5 µM)	–	–	–	–	–	–
O=C(O)[C@@H](Cc1ccccc1)N1C(=O)/C(=C/c2cccc(Oc3ccc(F)cc3)c2)SC1=S	1.95 (≈ 4.07 µM)	1.95 (≈ 4.07 µM)	1.95 (≈ 4.07 µM)	1.95 (≈ 4.07 µM)	1.95 (≈ 4.07 µM)	1.95 (≈ 4.07 µM)	–	–	–	–	–	–
O=C(O)[C@H](Cc1ccccc1)N1C(=O)/C(=C/c2cccc(Oc3ccc(F)cc3)c2)SC1=S	7.8 (≈ 16.3 µM)	–	7.8 (≈ 16.3 µM)	7.8 (≈ 16.3 µM)	7.8 (≈ 16.3 µM)	7.8 (≈ 16.3 µM)	–	–	–	–	–	–
O=C(O)[C@H](Cc1ccccc1)N1C(=O)/C(=C/c2cccc(Oc3ccc(Cl)cc3)c2)SC1=S	15.6 (≈ 31.5 µM)	–	7.8 (≈ 15.7 µM)	7.8 (≈ 15.7 µM)	15.6 (≈ 31.5 µM)	7.8 (≈ 15.7 µM)	–	–	–	–	–	–
O=C(O)[C@@H](Cc1ccccc1)N1C(=O)/C(=C/c2cccc(Oc3ccc(Cl)cc3)c2)SC1=S	3.9 (≈ 7.86 µM)	1.95 (≈ 3.93 µM)	1.95 (≈ 3.93 µM)	1.95 (≈ 3.93 µM)	1.95 (≈ 3.93 µM)	3.9 (≈ 7.86 µM)	–	–	–	–	–	–
O=C(O)[C@H](Cc1ccccc1)N1C(=O)/C(=C/c2cccc(Oc3ccc(Cl)c(Cl)c3)c2)SC1=S	3.9 (≈ 7.35 µM)	–	1.95 (≈ 3.68 µM)	0.98 (≈ 1.85 µM)	1.95 (≈ 3.68 µM)	1.95 (≈ 3.68 µM)	2	2	2	2	2	2
O=C(O)[C@@H](Cc1ccccc1)N1C(=O)/C(=C/c2cccc(Oc3ccccc3)c2)SC1=S	3.9 (≈ 8.45 µM)	3.9 (≈ 8.45 µM)	3.9 (≈ 8.45 µM)	3.9 (≈ 8.45 µM)	1.95 (≈ 4.22 µM)	1.95 (≈ 4.22 µM)	–	–	–	–	–	–
O=C(O)[C@H](Cc1ccccc1)N1C(=O)/C(=C/c2cccc(-c3nccs3)c2)SC1=S	31.2 (≈ 69 µM)	3.9 (≈ 8.62 µM)	7.8 (≈ 17.2 µM)	15.6 (≈ 34.5 µM)	31.2 (≈ 69 µM)	31.2 (≈ 69 µM)	–	–	–	–	–	–
O=C(O)[C@H](Cc1ccccc1)N1C(=O)/C(=C/c2ccccc2Oc2ccccc2)SC1=S	1.95 (≈ 4.22 µM)	–	3.9 (≈ 8.45 µM)	1.95 (≈ 4.22 µM)	1.95 (≈ 4.22 µM)	1.95 (≈ 4.22 µM)	–	–	–	–	–	–
O=C(O)[C@H](Cc1ccccc1)N1C(=O)/C(=C/c2cccc(-c3ccccc3)c2)SC1=S	1.95 (≈ 4.38 µM)	1.95 (≈ 4.38 µM)	0.98 (≈ 2.2 µM)	0.98 (≈ 2.2 µM)	1.95 (≈ 4.38 µM)	1.95 (≈ 4.38 µM)	2	2	2	2	2	2
O=C(O)[C@H](Cc1ccccc1)N1C(=O)/C(=C/c2ccc(Oc3ccccc3)cc2)SC1=S	7.8 (≈ 16.9 µM)	7.8 (≈ 16.9 µM)	3.9 (≈ 8.45 µM)	1.95 (≈ 4.22 µM)	1.95 (≈ 4.22 µM)	1.95 (≈ 4.22 µM)	–	–	–	–	–	–
CN[C@H](CC(C)C)C(=O)N[C@H]1C(=O)N[C@@H](CC(N)=O)C(=O)N[C@H]2C(=O)N[C@H]3C(=O)N[C@H](C(=O)N[C@H](C(=O)O)c4cc(O)cc(O)c4-c4cc3ccc4O)[C@H](O)c3ccc(c(Cl)c3)Oc3cc2cc(c3O[C@@H]2O[C@H](CO)[C@@H](O)[C@H](O)[C@H]2O[C@H]2C[C@](C)(N)[C@H](O)[C@H](C)O2)Oc2ccc(cc2Cl)[C@H]1O [VANCOMYCIN]	1.95 (≈ 1.35 µM)	≤ 0.48	≤ 0.48	≤ 0.48	≤ 0.48	≤ 0.48	–	–	–	–	–	–

Compound	MIC (Staphylococcus aureus [1]) [µg/mL]	MIC (Staphylococcus aureus [2]) [µg/mL]	MIC (Staphylococcus aureus [3]) [µg/mL]	MIC (Staphylococcus aureus [4]) [µg/mL]	MIC (Staphylococcus aureus [5]) [µg/mL]	MIC (Staphylococcus aureus [6]) [µg/mL]	Ratio (Staphylococcus aureus [7])	Ratio (Staphylococcus aureus [8])	Ratio (Staphylococcus aureus [9])	Ratio (Staphylococcus aureus [10])	Ratio (Staphylococcus aureus [11])	Ratio (Staphylococcus aureus [12])
O=C(O)c1cn(C2CC2)c2cc(N3CCNCC3)c(F)cc2c1=O [CIPROFLOXACIN]	62.5 (≈ 189 µM)	62.5 (≈ 189 µM)	–	≤ 0.48	–	–	–	–	–	–	–	–
O=C(O)[C@H](Cc1ccccc1)N1C(=O)/C(=C/c2cccc(OCCc3ccccc3)c2)SC1=S	31.2 (≈ 63.8 µM)	15.6 (≈ 31.9 µM)	31.2 (≈ 63.8 µM)	31.2 (≈ 63.8 µM)	15.6 (≈ 31.9 µM)	31.2 (≈ 63.8 µM)	–	–	–	–	–	–
O=C(O)[C@@H](Cc1ccccc1)N1C(=O)/C(=C/c2cccc(Oc3ccc(Cl)c(Cl)c3)c2)SC1=S	15.6 (≈ 29.4 µM)	3.9 (≈ 7.35 µM)	1.95 (≈ 3.68 µM)	1.95 (≈ 3.68 µM)	3.9 (≈ 7.35 µM)	1.95 (≈ 3.68 µM)	–	–	–	–	–	–
O=C(O)[C@H](Cc1ccccc1)N1C(=O)/C(=C/c2ccccc2OCc2ccccc2)SC1=S	15.6 (≈ 32.8 µM)	7.8 (≈ 16.4 µM)	15.6 (≈ 32.8 µM)	7.8 (≈ 16.4 µM)	7.8 (≈ 16.4 µM)	7.8 (≈ 16.4 µM)	–	–	–	–	–	–
O=C(O)[C@H](Cc1ccccc1)N1C(=O)/C(=C/c2ccccc2Cc2ccccc2)SC1=S	7.8 (≈ 17 µM)	15.6 (≈ 33.9 µM)	7.8 (≈ 17 µM)	15.6 (≈ 33.9 µM)	3.9 (≈ 8.49 µM)	7.8 (≈ 17 µM)	–	–	–	–	–	–
CC1(C)S[C@@H]2[C@H](NC(=O)Cc3ccccc3)C(=O)N2[C@H]1C(=O)O [PENICILLIN G]	62.5 (≈ 187 µM)	250 (≈ 748 µM)	62.5 (≈ 187 µM)	31.2 (≈ 93.5 µM)	125 (≈ 374 µM)	15.6 (≈ 46.7 µM)	–	–	–	–	–	–
O=C(O)[C@H](Cc1ccccc1)N1C(=O)/C(=C/c2ccccc2-c2ccccc2)SC1=S	15.6 (≈ 35 µM)	7.8 (≈ 17.5 µM)	7.8 (≈ 17.5 µM)	7.8 (≈ 17.5 µM)	7.8 (≈ 17.5 µM)	15.6 (≈ 35 µM)	–	–	–	–	–	–
COc1ccc(Oc2cccc(/C=C3\SC(=S)N([C@@H](Cc4ccccc4)C(=O)O)C3=O)c2)cc1	7.8 (≈ 15.9 µM)	–	7.8 (≈ 15.9 µM)	7.8 (≈ 15.9 µM)	15.6 (≈ 31.7 µM)	7.8 (≈ 15.9 µM)	–	–	–	–	–	–
O=C(O)[C@H](Cc1ccccc1)N1C(=O)/C(=C/c2cccc(OCc3ccccc3)c2)SC1=S	3.9 (≈ 8.2 µM)	1.95 (≈ 4.1 µM)	1.95 (≈ 4.1 µM)	1.95 (≈ 4.1 µM)	1.95 (≈ 4.1 µM)	3.9 (≈ 8.2 µM)	–	–	–	–	–	–
O=C(c1ccccc1)c1cccc(/C=C2\SC(=S)N([C@@H](Cc3ccccc3)C(=O)O)C2=O)c1	7.8 (≈ 16.5 µM)	–	3.9 (≈ 8.24 µM)	3.9 (≈ 8.24 µM)	3.9 (≈ 8.24 µM)	7.8 (≈ 16.5 µM)	–	–	–	–	–	–
O=C(O)[C@H](Cc1ccccc1)N1C(=O)/C(=C/c2ccccc2OCCc2ccccc2)SC1=S	15.6 (≈ 31.9 µM)	15.6 (≈ 31.9 µM)	15.6 (≈ 31.9 µM)	15.6 (≈ 31.9 µM)	7.8 (≈ 15.9 µM)	7.8 (≈ 15.9 µM)	–	–	–	–	–	–
O=C(O)[C@H](Cc1ccccc1)N1C(=O)/C(=C/c2cccc(Oc3cccc(F)c3)c2)SC1=S	31.2 (≈ 65.2 µM)	–	15.6 (≈ 32.5 µM)	15.6 (≈ 32.5 µM)	31.2 (≈ 65.2 µM)	15.6 (≈ 32.5 µM)	–	–	–	–	–	–
O=C(O)[C@@H](Cc1ccccc1)N1C(=O)/C(=C/c2cccc(Oc3cccc(Cl)c3)c2)SC1=S	3.9 (≈ 7.86 µM)	1.95 (≈ 3.93 µM)	1.95 (≈ 3.93 µM)	0.98 (≈ 1.98 µM)	1.95 (≈ 3.93 µM)	3.9 (≈ 7.86 µM)	2	2	2	2	2	2
O=C(O)[C@H](Cc1ccccc1)N1C(=O)/C(=C/c2cccc(Cc3ccc(Cl)c(Cl)c3)c2)SC1=S	62.5 (≈ 118 µM)	15.6 (≈ 29.5 µM)	15.6 (≈ 29.5 µM)	31.2 (≈ 59.1 µM)	31.2 (≈ 59.1 µM)	31.2 (≈ 59.1 µM)	–	–	–	–	–	–
O=C(O)[C@H](Cc1ccccc1)N1C(=O)/C(=C/c2ccccc2Oc2ccc(Cl)c(Cl)c2)SC1=S	3.9 (≈ 7.35 µM)	1.95 (≈ 3.68 µM)	3.9 (≈ 7.35 µM)	3.9 (≈ 7.35 µM)	3.9 (≈ 7.35 µM)	7.8 (≈ 14.7 µM)	–	–	–	–	–	–
